A selection: hits, their analogues and other compounds. The true share with any hit is near 1.8%.
PHOSPHO1 inh – PubChem AID 1565; Phosphoethanolamine/phosphocholine phosphatase (Homo sapiens), Q8TCT1; recombinant PHOSPHO1, absorbance phosphatase assay; inhibition, % at 13.3 µM; actives 1.1% (n = 290,000); in the data active = inhibition above about 60%
p-CIP stab down – p/CIP-EGFP fusion destabilizers, primary screen, fluorescence, F442A cells; decrease of EGFP signal, % at 10 µM; Q05BA5; 16 h; AID 1984, 2009; actives 0.01% (n = 290,000);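 active = EGFP signal decrease of at least 30% at 10 µM or well 3 SD below plate mean, unless failing retest; inactive = the rest, including hits failing retest or dose response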
A3A deaminase – APOBEC3A ssDNA deaminase inhibitors, primary screen, selectivity assay for APOBEC3G inhibitor project, biochemical, FAM/TAMRA oligo cleavage fluorescence | actives 0.41% (n = 330,000) | recombinant A3A, FAM/TAMRA ssDNA deamination fluorescence | inhibition, % at 20 µM;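 active = at least 40% inhibition at 20 µM here, with at most 30% in a related deaminase screen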;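 note: plate controls were A3A with DMSO for no effect and wells lacking A3A enzyme for full effect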
Target sequence (P31941 whole entry, looked up): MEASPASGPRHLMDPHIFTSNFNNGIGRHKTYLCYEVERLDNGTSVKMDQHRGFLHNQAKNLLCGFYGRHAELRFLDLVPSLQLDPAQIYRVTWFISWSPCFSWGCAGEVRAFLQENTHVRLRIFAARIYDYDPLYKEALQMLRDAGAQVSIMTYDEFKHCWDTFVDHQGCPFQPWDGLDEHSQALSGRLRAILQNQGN
TbMetRS inhib – T. brucei MetRS inhibitors, primary screen, biochemical, luminescence | methionyl-tRNA synthetase (Trypanosoma brucei brucei) | purified T. brucei MetRS, ATP depletion, Kinase-Glo luminescence | inhibition, % at 11.9 µM | actives 0.4% (n = 360,000);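 active = inhibition above a per-plate cutoff of the control wells' mean inhibition plus 3 SD, cut at about 5.5% in these data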;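 note: 0% = DMSO wells median and 100% = median of wells with control inhibitor compound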
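assay system = parasite MetRS enzyme | timing = 15 min preincubation, 2 h reaction, all 25 °C | evaluation = percent inhibition relative to median high and low control wells | medium = HEPES buffer containing pyrophosphatase, BSA, spermine, DTT | compound = single dose, 11.9 µM final nominal, 0.9% final DMSO | detection = Kinase-Glo luminescence, ATP depletion format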
APOBEC3G inh – APOBEC3G DNA deaminase inhibitors, primary screen, biochemical, fluorescence, single-stranded DNA substrate, uHTS. recombinant A3G, ssDNA deamination FAM/TAMRA fluorescence. inhibition, % at 20 µM. actives 0.28% (n = 330,000);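 active = inhibition of at least 40% at 20 µM, with no more than 30% in the related APOBEC3A deaminase screen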;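 note: plate controls were DMSO wells with A3G for no effect and wells lacking A3G enzyme for full effect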
Numbers without * were called inactive; . = no result given.

SMILES	PHOSPHO1 inh	p-CIP stab down	A3A deaminase	TbMetRS inhib	APOBEC3G inh
N#Cc1c(N)sc(=S)c2c1CCN(Cc1ccccc1)C2	47	4	-2	.	53*
CNS(=O)(=O)c1ccc(NC(=O)C(CCSC)NC(N)=O)cc1 (stereo not given)	1	-2	-3	0	-5
CCCCCCOC(=O)Sc1nc2ccccc2o1	86*	0	-4	0	-4
COc1cc(OC)nc(NC(=O)CSc2nc3ccccc3o2)n1	10	-1	-1	0	-2
CC(OC(=O)CCCCCN=C1NS(=O)(=O)c2ccccc21)C(=O)Nc1cc(Cl)cc(Cl)c1 (stereo not given)	-2	-1	-2	2	-5
CCn1c(SCC(=O)NC(C)(C)C)nnc1-c1ccccn1	24	-14	-17	-1	-6
CN(C)S(=O)(=O)c1ccc(C(=O)Nc2nnc(SCc3ccccc3)s2)cc1	11	-7	-4	0	-5
Cc1cccc2cc3c(N)c(C#N)sc3nc12	64*	-11	0	1	-8
CC(C(=O)Nc1ccc2c(c1)OCCO2)N(C)Cc1c(F)cccc1Cl (stereo not given)	11	-9	-1	1	-5
Cc1c(C)n(C(=O)CSc2nccn2C)c2ccccc12	61*	-22	-3	0	-5
CCOC(=O)c1sc(NC(=O)/C=C/c2cnn(CC)c2C)c(C(=O)OCC)c1C	70*	4	3	0	12
S=c1[nH]nc(-c2cc(-c3ccco3)[nH]n2)n1-c1cccc2ccccc12	94*	-27	-2	1	-3
CC(C)(C)c1cn(-c2ccccc2)c(=S)[nH]1	76*	-8	-2	-2	9
Cc1cccn2c(=O)c3cc(C(=O)NCCN4CCOCC4)c(=N)n(Cc4ccc(F)cc4)c3nc12	32	1	1	0	-1
CCc1ccccc1NC(=S)Nn1cnnc1	61*	0	-1	-1	0
Cc1nc(N2CCc3ccccc3C2)[nH]c(=O)c1CCC(C)C	-26	0	-1	-2	-4
Cn1c(SCC(=O)NC(=O)NCc2ccco2)nnc1-c1ccccc1	64*	3	20	-1	19
CCN(c1ccc(NC(=O)CSc2nnc3nc(C)cc(C)n23)cc1)C(C)C	73*	-8	4	-1	6
Cc1ccnc(NC(=O)Cc2ccc([N+](=O)[O-])cc2)c1	19	-10	-2	0	-4
Nc1ncnc2nc(Sc3ccc(Cl)cc3)[nH]c12	19	-4	-5	1	-9
COc1ccccc1/C=C/C=N/n1c(-c2ccco2)n[nH]c1=S	85*	-6	-5	0	16
Cc1oc(-c2ccccc2F)nc1CSCC(=O)NC1CC1	75*	-2	-6	0	-3
CC1Sc2ccc(S(=O)(=O)CCC(=O)N3CCc4ccccc43)cc2NC1=O (stereo not given)	28	4	-2	0	-4
Cc1cc(SCC(=O)OCC(=O)N(CCC#N)c2ccccc2)nc2ccccc12	.	.	-3	0	-7
Cc1ccc([C@H]2C[C@H](n3cc(-c4ccc(F)cc4)nn3)[C@@H](O)CN2CC2CCCCC2)cc1	.	.	.	0	.
CCOc1cc(/C=C(\C#N)C(=O)Nc2ccccc2[N+](=O)[O-])ccc1OCc1cccc2ccccc12	17	30*	.	.	.
NC(=S)NN=Cc1cc(-c2cccc(N)c2)ccn1	.	.	.	0	.
CCC(=O)Nc1nnc(SCC(=O)NCC2CCCO2)s1 (stereo not given)	10	-3	2	-1	-6
COc1ccccc1CNC(=O)C1CCC(=O)N(CCCc2ccccc2)C1 (stereo not given)	-4	-6	-1	0	-3

Compound activity (PubChem BioAssay)
